Screens from PubChem.
An excerpt weighted towards active compounds, which were near 2.6% of everything screened.
SENP6 block – SENP6 protease inhibitors, primary screen, biochemical, luminescence, uHTS; AID 2599, 2010; inhibition, % at 10 µM; Recombinant SENP6 catalytic domain, aminoluciferin luminescence; actives 1.8% (n = 330,000); Sentrin-specific protease 6 (Homo sapiens), Q9GZR1;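 active means inhibition above about 50% at the single tested dose, limit read from the data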;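 further: plate controls were DMSO wells with enzyme for no effect and DMSO wells lacking enzyme for full effect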
UCH37 DUB inh – inhibitors of human UCH37 deubiquitinase, primary screen, biochemical, Ub-AMC cleavage, fluorescence; inhibition, % (concentration not given with the values); purified proteasome/UCH37; actives 0.33% (n = 330,000);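 active means mean inhibition over replicate wells above about 20%, limit read from the data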;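 further: 0% = compound-free wells with enzyme and 100% = wells lacking proteasome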
Target sequence (Q9Y5K5 whole entry, looked up): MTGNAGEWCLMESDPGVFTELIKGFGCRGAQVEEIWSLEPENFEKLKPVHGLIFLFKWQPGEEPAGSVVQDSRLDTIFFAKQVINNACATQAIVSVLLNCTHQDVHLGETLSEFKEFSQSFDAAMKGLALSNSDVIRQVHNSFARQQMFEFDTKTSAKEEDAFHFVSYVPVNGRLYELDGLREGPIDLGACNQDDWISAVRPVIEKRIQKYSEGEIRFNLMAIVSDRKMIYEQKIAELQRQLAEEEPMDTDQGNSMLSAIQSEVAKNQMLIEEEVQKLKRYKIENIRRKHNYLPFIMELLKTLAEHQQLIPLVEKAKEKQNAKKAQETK
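Test system – human UCH37 enzyme supplied as purified proteasome complex · Incubation – 30 min preincubation with enzyme, 25 min cleavage at room temperature · Detection – AMC fluorescence from Ub-AMC cleavage, excitation 355 nm, emission 460 nm · Benchmarks – no-proteasome wells (full inhibition) and compound-free wells (no inhibition)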
SENP8 block-1 – human SENP8 protease inhibitors, primary screen, biochemical, fluorescence, Nedd8 protein substrate, uHTS; AID 602440, 2012; inhibition, % at 20 µM; actives 0.64% (n = 360,000); recombinant SENP8; in the data active means inhibition mostly above about 40%, no sharp cut-off; inactive means mostly below about 27%
SENP8 block-2 – SENP8 protease inhibitors, primary screen, biochemical, luminescence. actives 1.2% (n = 330,000). purified SENP8, Z-RLRGG-aminoluciferin cleavage. AID 2540, 2010. inhibition, % at 10 µM; in the data active means inhibition above about 50%
SENP1 inh – human SENP1 catalytic domain inhibitors, primary screen, biochemical, FRET, uHTS; Sentrin-specific protease 1 (Homo sapiens), Q9P0U3; recombinant SENP1 catalytic domain, CyPet-SUMO1-YPet FRET cleavage; inhibition, % at 10 µM; actives 0.21% (n = 360,000); AID 624204, 2012;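 active means inhibition at least 30% at 10 µM, raw YFP signal under a set limit, fluorescence ratio 0.5 to 1.5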;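 further: 0% = enzyme with DMSO and 100% = no enzyme wells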
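Test system: recombinant human SENP1 catalytic domain, His6-tagged / Medium: pH 8 Tris buffer with EDTA, NaCl, BME, BSA, NP40, catalase / Also added: SUMO1 FRET substrate flanked by Cypet and Ypet, 25 nM / Times: 50 min reaction at room temperature / Signal: FRET, CFP and YFP emission / Control set: no-enzyme low control and enzyme-plus-DMSO high control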
SENP7 inh – SENP7 protease inhibitors, primary screen, biochemical, luminescence, uHTS; actives 1.5% (n = 330,000); inhibition, % at 5 µM; recombinant SENP7, Z-RLRGG-aminoluciferin luminescence, 40 min; AID 434973, 2010;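 active means inhibition above about 50% at the single test dose, limit read from the data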;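 further: plate controls were DMSO with enzyme for no effect and no enzyme buffer wells for full effect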
Target sequence (Q9BQF6 706-1050 limits assumed): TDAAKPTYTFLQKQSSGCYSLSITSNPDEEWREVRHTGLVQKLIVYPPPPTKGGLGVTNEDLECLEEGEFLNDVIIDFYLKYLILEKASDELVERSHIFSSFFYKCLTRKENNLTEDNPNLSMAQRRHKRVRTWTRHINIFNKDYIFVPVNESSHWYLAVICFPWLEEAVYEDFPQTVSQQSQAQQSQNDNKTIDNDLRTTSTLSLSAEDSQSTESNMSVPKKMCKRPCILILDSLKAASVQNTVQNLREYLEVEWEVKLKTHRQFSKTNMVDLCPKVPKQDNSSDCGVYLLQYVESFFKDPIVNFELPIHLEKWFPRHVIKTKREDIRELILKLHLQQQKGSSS
SENP8 confirm – SENP8 protease inhibitors, retest, confirmation, biochemical, luminescence, single concentration; actives 40% (n = 6,200); Recombinant SENP8, Z-RLRGG-aminoluciferin luminescence, 60 min; shares compounds with SENP7 inh; inhibition, % at 12.5 µM;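 active means mean inhibition across replicates above about 50%, limit read from the data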
SENP6 conf – SENP6 protease inhibitors, confirmation, biochemical, luminescence, single concentration; shares compounds with SENP7 inh; recombinant SENP6, Z-RLRGG-aminoluciferin luminescence; inhibition, % at 12.5 µM; actives 58% (n = 6,200)
SENP7 confirm – SENP7 protease inhibitors, retest, confirmation, biochemical, luminescence, single concentration. shares compounds with SENP7 inh. recombinant SENP7, Z-RLRGG-aminoluciferin luminescence, 40 min. inhibition, % at 12.5 µM. actives 69% (n = 6,200). AID 488917, 2010
Casp3 SENP sel – caspase-3 protease inhibitors, confirmation, selectivity assay for SENP inhibitor project, biochemical, single concentration; shares compounds with SENP7 inh; actives 60% (n = 6,200); AID 488918, 2010; purified caspase-3, Z-DEVD-aminoluciferin luminescence, 60 min; inhibition, % at 12.5 µM;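 active means mean inhibition above about 50%, limit read from the data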;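 further: plate controls were enzyme with DMSO for no effect and wells without caspase-3 for full effect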
SENP luc ctr – counter-screen for SENP inhibitors: luminescence interference. shares compounds with SENP7 inh. actives 39% (n = 6,200). inhibition, % at 12.5 µM. Pre-incubated SENP8/Z-RLRGG-aminoluciferin, luciferase luminescence interference. AID 488919;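 active means mean inhibition above about 50% when retested at one dose, limit read from the data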;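 further: plate controls were DMSO wells with completed reaction for no effect and substrate without enzyme for full effect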
* marks the source's active call; other numbers are inactive results; i = inactive; x = not tested or not shown.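 How the source made its calls, unless noted: active means mean inhibition above about 50% in the one-dose retest (limit read from the data); inactive means the rest.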

SMILES	SENP6 block	UCH37 DUB inh	SENP8 block-1	SENP8 block-2	SENP1 inh	SENP7 inh	SENP8 confirm	SENP6 conf	SENP7 confirm	Casp3 SENP sel	SENP luc ctr
CON=C(CNC(=O)c1ccccc1Cl)c1ccc(Cl)cc1	x	-6	x	x	x	x	x	x	x	x	x
CC(=O)NN=C(C)c1ccc2c(c1)OCCO2	x	1	x	x	x	x	x	x	x	x	x
CC(C)(c1ccccc1)c1ccc(OCc2ccc(C(=O)O)o2)cc1	73*	3	18	61*	5	12	6	73*	73*	6	78*
COCCCn1c(=C(C#N)C(N)=O)sc(=Cc2ccc(OC(F)F)c(OC)c2)c1=O	x	-69	x	x	x	x	x	x	x	x	x
Cc1c(C(=O)Nc2nc3ccccc3[nH]2)oc2ccccc12	69*	-8	-156	38	-11	57*	-27	60*	89*	65*	7
COc1ccc(C=Nc2nc3ccccc3n2C)cc1OC	x	7	x	x	x	x	x	x	x	x	x
O=c1c(-c2ccc(Cl)cc2)c[nH]n1-c1ccccc1	54*	4	-6	42	1	6	22	38	48	66*	7
Cc1ccc(C(=O)Nc2ccc(N3CCCCC3)cc2)cc1	-7	2	12	-19	-2	-9	x	x	x	x	x
O=C(CN1CCOCC1)NN=Cc1ccc(-c2ccc(C(=O)O)cc2)o1	x	-10	x	x	x	x	x	x	x	x	x
N/C(=N\OC(=O)c1cccs1)c1ccc(Cl)cc1	61*	3	18	51*	2	68*	5	6	11	7	11
CCOC(=O)Cn1c2ccc(C)cc2c2nc(C)sc21	51*	4	11	6	-4	2	8	8	-6	-8	-10
COCCNc1nc2cc(-c3ccc(F)cc3)sc2c(=O)n1C	x	x	-118	x	-1	x	x	x	x	x	x
O=[N+]([O-])c1cccc(CSc2nc3ccccc3[nH]2)c1	-17	6	21	-14	-1	-5	x	x	x	x	x
Cc1ccc(/C=C(\C#N)c2nc3ccccc3[nH]2)s1	23	2	-22	13	-25	84*	40	31	93*	74*	61*
O=C(NN=Cc1ccc(Cl)c([N+](=O)[O-])c1)C1CC1	x	3	x	x	x	x	x	x	x	x	x
CC(C)OC(=O)CSc1ncnc2c1cnn2-c1ccccc1	33	0	-25	19	1	52*	15	18	26	28	7
Cc1ccsc1/C=N/N=C/c1sccc1C	-5	x	17	95*	1	98*	-12	98*	103*	86*	87*
O=C(O)c1ccc(N/N=C/C(Br)=C/c2ccccc2)cc1	101*	x	-42	96*	-33	83*	99*	100*	103*	85*	96*
Cc1onc(-c2ccccc2)c1C(=O)NN=Cc1ccccc1OC(C)C	x	5	x	x	x	x	x	x	x	x	x
COc1ccc(C(=O)NCC(=O)NN=C/C(C)=C/c2ccco2)cc1OC	x	10	x	x	x	x	x	x	x	x	x
COC(=O)c1ccc2nc(-c3cccc(Cl)c3)c(Cc3ccccc3OC)n2c1	x	x	-313	x	-5	x	x	x	x	x	x
Cc1nnc(C)n1N=Cc1ccc(C(=O)O)cc1	x	1	x	x	x	x	x	x	x	x	x
CC(=NNC(=O)c1ccc(Cl)s1)c1ccc(NC(=O)COc2ccc(Cl)cc2)cc1	x	-11	x	x	x	x	x	x	x	x	x
COc1ccc2nc(SCC(N)=O)[nH]c2c1	-1	3	13	5	-1	10	x	x	x	x	x
CC(=O)Nc1ccc(NC(=O)CC2Nc3cccc4cccc(c34)NC2=O)cc1 (stereo not drawn)	93*	4	-91	75*	-29	75*	-3	-2	5	4	-3
SMILES	SENP6 block	UCH37 DUB inh	SENP8 block-1	SENP8 block-2	SENP1 inh	SENP7 inh	SENP8 confirm	SENP6 conf	SENP7 confirm	Casp3 SENP sel	SENP luc ctr
COc1ccc(S(=O)(=O)Nc2cc(SCC(=O)O)c(O)c3ccccc23)cc1	76*	16	40	51*	0	31	30	59*	13	10	16
Oc1ccc(/C=C/c2ccc3ccccc3n2)cc1	101*	-115	-395	98*	20	102*	100*	100*	103*	99*	98*
O=C1C(c2ccnc3ccccc23)=C(O)c2ccccc21	64*	6	62*	39	16	97*	86*	86*	97*	94*	88*
O=C1Nc2ccccc2C1=Nc1cccc([N+](=O)[O-])c1	-7	6	13	-4	-2	2	x	x	x	x	x
O=C(/C=C/c1ccc2c(c1)OCO2)Nc1cccnc1	84*	-40	-257	77*	-1	85*	4	80*	97*	89*	76*
Cc1nn(-c2ccccc2)c(N)c1N=Nc1ccccc1	x	6	38	x	4	x	x	x	x	x	x
COc1cccc(C(=O)Nc2cccc(NC(=O)c3ccccc3Cl)c2)c1	24	4	1	4	1	0	x	x	x	x	x
O=C(NN=Cc1ccc(OC(=O)c2ccco2)cc1)c1ccc(Cl)cc1	x	1	x	x	x	x	x	x	x	x	x
COc1cc(C=NNC(=O)c2c(C)nc3cc(C)ccn23)ccc1O	x	7	x	x	x	x	x	x	x	x	x
COc1ccc2nc(NC(=O)c3ccc(F)cc3)sc2c1	64*	-95	-237	25	2	90*	8	37	32	25	-1
Cc1ccc(Nc2n[nH]c(C)c2[N+](=O)[O-])cc1	-7	4	25	-11	3	-3	x	x	x	x	x
Cc1cc2nc(-c3ccc(NC(=O)C(C)C)cc3)oc2cc1C	26	x	i	21	0	70*	14	14	29	45	17
